Measured values as given in ChEMBL document CHEMBL1130202, “Biologically active heteroarotinoids exhibiting anticancer activity and decreased toxicity” (J Med Chem, 1997).

These molecules were tested on CC-B (assay: Relative transcriptional activation activity relative to t-RA).
Type: functional, Homo sapiens
Procedure, shortened: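 CC-B reporter cells (CC-1 cervical line carrying a CAT gene under a RARE with a tk promoter) were seeded at 4×10^5 cells/well in MEM with nonessential amino acids, pyruvate and 10% FBS, the serum lots having negligible t-RA by HPLC. Triplicate cultures were screened at 10^-6 M with 0.1% DMSO final. After 48 h, CAT activity ([3H]acetyl-CoA) per mg protein was taken as treated/control and expressed relative to t-RA. Average of three experiments.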

Q: `CCOC(=O)c1ccc(/C=C(\C)c2ccc3c(c2)C(C)(C)CCS3)cc1` was tested. Which Relative activity did it give?
A: 51

Q: How did the Relative activity turn out when `CC(/C=C/C=C(\C)c1ccc2c(c1)C(C)(C)CS2)=C\C(=O)O` was run?
A: 50

Q: How did the Relative activity turn out when `CCOC(=O)c1ccc(OC(=O)c2ccc3c(c2)C(C)(C)CCO3)cc1` was run?
A: 40

Q: With `CCOC(=O)c1ccc(/C=C(\C)c2ccc3c(c2)C(C)(C)CCO3)cc1` as the molecule, how does the Relative activity read?
A: 35.7

Q: For `COC(=O)c1ccc(C(=O)Oc2c(C)cc3c(c2C)C(C)(C)CC(=O)O3)cc1`, which Relative activity is on record?
A: 29

Q: How did the Relative activity turn out when `CC1(C)CCOc2ccc(C(=O)Oc3ccc(/C=N\N=C(/N)S)cc3)cc21` was run?
A: 33

Q: With `CCOC(=O)c1ccc(/C=C(\C)c2ccc3c(c2)CC[C@@H](CC)[S+]3[O-])cc1` (stereo partly specified) as the molecule, how does the Relative activity read?
A: 35.8

Q: `CCCCCCCCC1CCc2cc(/C(C)=C/c3ccc(C(=O)OCC)cc3)ccc2S1` (stereo unspecified) was tested. Which Relative activity did it give?
A: 43

Q: `CCOC(=O)c1ccc(OC(=O)c2ccc3c(c2)C(C)(C)CCN3C)cc1` was tested. Which Relative activity did it give?
A: 54

Q: For `C/C(=C\c1ccc(C(=O)O)cc1)c1ccc2c(c1)C(C)(C)CS2`, which Relative activity is on record?
A: 56

Q: Which Relative activity does the source give for `C/C(=C\c1ccc(C(=O)O)cc1)c1ccc2c(c1)C(C)(C)CO2` here?
A: 46
